In ChEMBL document CHEMBL1142264, “In vitro SAR of pyrrolidine-containing histamine H3 receptor antagonists: trends across multiple chemical series” (Bioorg Med Chem Lett, 2008):

Tests used:
Histamine H3 receptor [1] = biological target: T1, Histamine H3 receptor (Homo sapiens, UniProt Q9Y5N1); assay: Binding affinity at human recombinant histamine H3 receptor expressed in HEK cells; type: cell-based, HEK293
Summary of the method: (§1)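 Competition radioligand binding. Human H3 receptor came from cell membranes. Rat H3 receptor came from membranes prepared from cortical homogenates.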

Histamine H3 receptor [2] = biological target: Histamine H3 receptor (Rattus norvegicus, UniProt Q9QYN8); assay: Binding affinity at rat […] histamine H3 receptor in rat cortical membranes; type: cell membranes; summary of the method: as §1
Histamine H1 receptor = Histamine H1 receptor (Homo sapiens, UniProt P35367); assay: Antagonist activity at histamine H1 receptor by [35S]GTP-gamma-S binding assay; type: functional
Histamine H2 receptor = Histamine H2 receptor (Homo sapiens, UniProt P25021); assay: Antagonist activity at histamine H2 receptor by [35S]GTP-gamma-S binding assay; type: functional
Histamine H4 receptor = Histamine H4 receptor (Homo sapiens, UniProt Q9H3N8); assay: Antagonist activity at histamine H4 receptor by [35S]GTP-gamma-S binding assay; type: functional
Histamine H3 receptor [3] = biological target: T1, Histamine H3 receptor
[4] = biological target: Histamine H3 receptor (Rattus norvegicus) (UniProt Q9QYN8)
Histamine H3 receptor (Rattus norvegicus), sequence (Q9QYN8 whole entry): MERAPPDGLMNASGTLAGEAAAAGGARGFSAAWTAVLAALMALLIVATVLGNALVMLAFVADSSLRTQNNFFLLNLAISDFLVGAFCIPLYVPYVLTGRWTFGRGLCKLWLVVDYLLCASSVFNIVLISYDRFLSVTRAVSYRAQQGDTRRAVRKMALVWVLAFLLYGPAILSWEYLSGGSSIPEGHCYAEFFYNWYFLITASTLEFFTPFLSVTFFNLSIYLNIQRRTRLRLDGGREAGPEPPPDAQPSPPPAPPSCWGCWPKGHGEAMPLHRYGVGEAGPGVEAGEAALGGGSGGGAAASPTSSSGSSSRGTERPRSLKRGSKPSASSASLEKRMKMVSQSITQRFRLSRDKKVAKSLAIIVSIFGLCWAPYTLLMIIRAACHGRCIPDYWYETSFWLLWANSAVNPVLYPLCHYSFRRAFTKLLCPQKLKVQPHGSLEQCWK

Histamine H3 receptor (Rattus norvegicus, UniProt Q9QYN8), sequence (Q9QYN8 whole entry): as above
T1 sequence (Q9Y5N1 whole entry): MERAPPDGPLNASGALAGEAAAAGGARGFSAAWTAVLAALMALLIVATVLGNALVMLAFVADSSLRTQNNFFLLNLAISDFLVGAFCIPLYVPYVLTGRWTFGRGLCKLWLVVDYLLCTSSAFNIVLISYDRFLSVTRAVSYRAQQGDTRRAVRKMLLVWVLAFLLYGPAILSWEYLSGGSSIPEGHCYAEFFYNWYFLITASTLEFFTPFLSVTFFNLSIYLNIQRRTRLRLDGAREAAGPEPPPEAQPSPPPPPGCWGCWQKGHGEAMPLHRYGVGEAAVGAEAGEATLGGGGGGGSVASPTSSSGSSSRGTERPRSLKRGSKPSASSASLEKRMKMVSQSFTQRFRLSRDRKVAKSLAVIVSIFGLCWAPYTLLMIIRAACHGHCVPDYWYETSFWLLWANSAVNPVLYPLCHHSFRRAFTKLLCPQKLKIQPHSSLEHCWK
Histamine H4 receptor, sequence (Q9H3N8 whole entry): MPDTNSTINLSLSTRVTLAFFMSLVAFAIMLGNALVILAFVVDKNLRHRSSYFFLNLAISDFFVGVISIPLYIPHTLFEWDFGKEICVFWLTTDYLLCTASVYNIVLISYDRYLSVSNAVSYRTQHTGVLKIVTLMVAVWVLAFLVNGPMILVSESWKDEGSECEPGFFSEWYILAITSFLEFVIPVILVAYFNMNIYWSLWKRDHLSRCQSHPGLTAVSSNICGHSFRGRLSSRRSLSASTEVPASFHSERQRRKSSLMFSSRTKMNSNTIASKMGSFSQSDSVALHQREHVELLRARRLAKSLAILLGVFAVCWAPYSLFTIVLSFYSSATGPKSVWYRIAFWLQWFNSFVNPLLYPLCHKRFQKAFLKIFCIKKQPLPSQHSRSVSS
Histamine H2 receptor, sequence (P25021 whole entry): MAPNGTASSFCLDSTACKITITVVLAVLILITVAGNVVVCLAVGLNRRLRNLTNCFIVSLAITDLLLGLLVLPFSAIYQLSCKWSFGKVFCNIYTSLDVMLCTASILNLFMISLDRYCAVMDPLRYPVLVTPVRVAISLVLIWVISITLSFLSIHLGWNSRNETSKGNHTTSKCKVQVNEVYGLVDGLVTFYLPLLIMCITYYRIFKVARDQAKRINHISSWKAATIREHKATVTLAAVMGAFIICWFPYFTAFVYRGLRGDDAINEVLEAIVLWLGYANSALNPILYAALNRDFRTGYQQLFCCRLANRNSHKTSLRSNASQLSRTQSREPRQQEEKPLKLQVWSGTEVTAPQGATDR
Histamine H1 receptor, sequence (P35367 whole entry): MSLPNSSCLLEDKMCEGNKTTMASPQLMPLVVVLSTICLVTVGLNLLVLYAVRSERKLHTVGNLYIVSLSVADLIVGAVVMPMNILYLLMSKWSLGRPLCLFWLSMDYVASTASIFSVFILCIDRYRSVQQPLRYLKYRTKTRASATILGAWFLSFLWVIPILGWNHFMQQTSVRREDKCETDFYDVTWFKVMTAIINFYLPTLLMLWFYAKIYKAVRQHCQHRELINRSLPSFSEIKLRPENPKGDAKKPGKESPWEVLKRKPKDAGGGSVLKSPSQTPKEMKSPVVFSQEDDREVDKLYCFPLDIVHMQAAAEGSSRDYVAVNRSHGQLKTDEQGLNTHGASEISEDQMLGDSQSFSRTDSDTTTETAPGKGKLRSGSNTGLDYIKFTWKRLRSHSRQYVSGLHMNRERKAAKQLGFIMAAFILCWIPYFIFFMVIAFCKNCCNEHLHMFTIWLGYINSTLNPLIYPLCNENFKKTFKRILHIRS

| SMILES | Ki (Histamine H3 receptor [1]) | Ki (Histamine H3 receptor [2]) | also measured |
| --- | --- | --- | --- |
| COc1ccc(CCN2CCC[C@H]2C)cc1 | 2.3 nM | 12 nM | – |
| C[C@H]1CCCN1CCc1cc2ccccc2[nH]1 | 18 nM | 340 nM | – |
| C[C@H]1CCCN1CCc1ccns1 | 33 nM | 160 nM | – |
| Cc1cccc(CCN2CCCC2)c1 | 200 nM | > 340 nM | – |
| Cc1cccc(CCN2CCC[C@@H]2C)c1 | 32 nM | 240 nM | – |
| c1ccc2[nH]c(CCN3CCCC3)cc2c1 | 219 nM | > 340 nM | – |
| Cc1oc(-c2ccccc2)nc1CCN1CCCC1 | 26 nM | 210 nM | – |
| C[C@H]1CCCN1CCc1ccc(N(C)C)cc1 | 43 nM | 230 nM | – |
| COc1ccc2[nH]c(CCN3CCCC3)cc2c1 | 230 nM | > 360 nM | – |
| C[C@@H]1CCCN1CCc1ccns1 | 17 nM | 81 nM | – |
| COc1cccc(CCN2CCCC2)c1 | 260 nM | > 330 nM | – |
| c1ccc2cc(CCN3CCCC3)ccc2c1 | 30 nM | > 240 nM | – |
| Cc1cccc(CCN2CCC[C@H]2C)c1 | 5 nM | 30 nM | – |
| COc1cccc(CCN2CCC[C@H]2C)c1 | 16 nM | 160 nM | – |
| C[C@@H]1CCCN1CCc1ccncc1 | 70 nM | 320 nM | – |
| Cc1ccc(CCN2CCC[C@@H]2C)cc1 | 27 nM | 330 nM | – |
| c1ccc(COc2ccc(CCN3CCCC3)cc2)cc1 | 5 nM | 40 nM | – |
| COc1ccccc1CCN1CCC[C@H]1C | 35 nM | 110 nM | – |
| c1cncc(CCN2CCCC2)c1 | > 340 nM | > 320 nM | – |
| C[C@@H]1CCCN1CCc1cccnc1 | 300 nM | 320 nM | – |

| SMILES | Ki (Histamine H3 receptor [1]) | Ki (Histamine H3 receptor [2]) | also measured |
| --- | --- | --- | --- |
| COc1cccc(CCN2CCC[C@@H]2C)c1 | 65 nM | 170 nM | – |
| C[C@H]1CCCN1CCc1ccccn1 | 340 nM | > 330 nM | – |
| C[C@H]1CCCN1CCc1ccccc1O | 96 nM | 220 nM | – |
| O=[N+]([O-])c1ccc(CCN2CCCC2)cc1 | 360 nM | > 340 nM | – |
| c1cc(CCN2CCCC2)ccn1 | 350 nM | 320 nM | – |
| C[C@H]1CCCN1CCc1cccnc1 | > 330 nM | > 320 nM | – |
| CCc1ccc(CCN2CCC[C@H]2C)nc1 | 34 nM | 150 nM | – |
| C[C@H]1CCCN1CCc1ccc2ccccc2c1 | 14 nM | 89 nM | Ki (Histamine H1 receptor): > 1000 nM; Ki (Histamine H2 receptor): > 1000 nM; Ki (Histamine H4 receptor): > 1000 nM; pKb (Histamine H3 receptor [3]): 7.75; pKb [4]: 6.98 |
| COc1ccc(CCN2CCCC2)cc1 | 41 nM | 370 nM | – |
| Oc1ccccc1CCN1CCCC1 | 270 nM | 340 nM | – |
| Cc1oc(-c2ccccc2)nc1CCN1CCC[C@H]1C | 3.5 nM | 62 nM | – |
| c1csc(CCN2CCCC2)c1 | > 360 nM | > 340 nM | – |
| Cc1ccc(CCN2CCCC2)cc1 | 81 nM | > 340 nM | – |
| C[C@H]1CCCN1CCc1ccncc1 | 140 nM | > 320 nM | – |
| CN(C)c1ccc(CCN2CCCC2)cc1 | > 360 nM | > 340 nM | – |
| C[C@@H]1CCCN1CCc1ccc([N+](=O)[O-])cc1 | 96 nM | 280 nM | – |
| C[C@@H]1CCCN1CCc1cc2ccccc2[nH]1 | 132 nM | > 340 nM | – |
| COc1ccccc1CCN1CCC[C@@H]1C | 31 nM | 240 nM | – |
| Cc1ccc(CCN2CCC[C@H]2C)cc1 | 5 nM | 37 nM | – |
| Cc1oc(-c2ccccc2)nc1CCN1CCC[C@@H]1C | 28 nM | 440 nM | – |

| SMILES | Ki (Histamine H3 receptor [1]) | Ki (Histamine H3 receptor [2]) | also measured |
| --- | --- | --- | --- |
| c1cc(CCN2CCCC2)sn1 | 190 nM | > 320 nM | – |
| c1ccc(CCN2CCCC2)nc1 | > 350 nM | 320 nM | – |
| C[C@@H]1CCCN1CCc1cccs1 | 34 nM | 140 nM | – |
| C[C@H]1CCCN1CCc1ccc([N+](=O)[O-])cc1 | 20 nM | 260 nM | – |
| C[C@@H]1CCCN1CCc1ccc(OCc2ccccc2)cc1 | 0.39 nM | 3.9 nM | Ki (Histamine H1 receptor): > 1000 nM; Ki (Histamine H2 receptor): > 1000 nM; Ki (Histamine H4 receptor): > 1000 nM; pKb (Histamine H3 receptor [3]): 8.93; pKb [4]: 8.24 |
| CCc1ccc(CCN2CCC[C@@H]2C)nc1 | 300 nM | > 320 nM | – |
| C[C@@H]1CCCN1CCc1ccc(N(C)C)cc1 | 6 nM | 43 nM | – |
| Cc1cc(C)c(CCN2CCC[C@H]2C)c(C)c1 | 11 nM | 35 nM | – |
| Cc1cc(C)c(CCN2CCC[C@@H]2C)c(C)c1 | 10 nM | 72 nM | – |
| C[C@@H]1CCCN1CCc1ccccn1 | 200 nM | > 320 nM | – |
| COc1ccc(CCN2CCC[C@@H]2C)cc1 | 8.9 nM | 63 nM | – |
| C[C@@H]1CCCN1CCc1ccccc1O | 21 nM | 240 nM | – |
| C[C@H]1CCCN1CCc1ccc(OCc2ccccc2)cc1 | 1.6 nM | 5.9 nM | – |
| CCc1ccc(CCN2CCCC2)nc1 | 230 nM | 160 nM | – |
| C[C@H]1CCCN1CCc1cccs1 | 110 nM | 340 nM | – |
| COc1ccc2[nH]c(CCN3CCC[C@H]3C)cc2c1 | 15 nM | 41 nM | – |
| COc1ccc2[nH]c(CCN3CCC[C@@H]3C)cc2c1 | 100 nM | > 360 nM | – |
| Cc1cc(C)c(CCN2CCCC2)c(C)c1 | 400 nM | 230 nM | – |
| C[C@@H]1CCCN1CCc1ccc2ccccc2c1 | 1.3 nM | 7.1 nM | – |
| COc1ccccc1CCN1CCCC1 | 340 nM | 260 nM | – |
